# Measured values from ChEMBL document CHEMBL1153228, “Synthesis and in vivo evaluation of bicyclic gababutins” (Bioorg Med Chem Lett, 2010).
# Calls of active or inactive are those of the source. No cut-off for these calls is given here.
# Experiments:
# [1] = target: Voltage-dependent calcium channel alpha2delta subunit (Sus scrofa, UniProt O77773); experiment: Displacement of [3H]gabapentin from calcium channel alpha2delta in pig cerebral cortex membrane after 30 mins; format: cell membranes
# [2] = Inhibition of L-type amino acid transporter expressed in CHO cells assessed as inhibition of [3H]leucine uptake; format: cell-based
# Rattus norvegicus [3] = experiment: Analgesic activity in intrathecally dosed rat chronic constriction injury weight model assessed as inhibition of pain effect; format: functional, organism-based
# How it was run: (§1)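 Rat sciatic-nerve chronic constriction model: loose ligatures placed around the sciatic nerve produce hypersensitivity in one hind paw. Weight borne on each hind paw is measured, and the read-out is the difference between the ipsilateral (affected) and contralateral (unaffected) paw.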
# [4] = Bioavailability in rat; format: ADME, organism-based; details: in vivo
# [5] = Elimination half life in rat; format: ADME, organism-based; details: in vivo
# [6] = Clearance in rat; format: ADME, organism-based; details: in vivo
# Rattus norvegicus [7] = experiment: Analgesic activity in rat chronic constriction injury weight model assessed as inhibition of pain effect at 3 to 10 mg/kg, po; format: functional, organism-based; how it was run: as §1
# [8] = Lipophilicity, log D at pH 7.4; format: physicochemical; details: buffer
# Sequence of Voltage-dependent calcium channel alpha2delta subunit (O77773 whole entry): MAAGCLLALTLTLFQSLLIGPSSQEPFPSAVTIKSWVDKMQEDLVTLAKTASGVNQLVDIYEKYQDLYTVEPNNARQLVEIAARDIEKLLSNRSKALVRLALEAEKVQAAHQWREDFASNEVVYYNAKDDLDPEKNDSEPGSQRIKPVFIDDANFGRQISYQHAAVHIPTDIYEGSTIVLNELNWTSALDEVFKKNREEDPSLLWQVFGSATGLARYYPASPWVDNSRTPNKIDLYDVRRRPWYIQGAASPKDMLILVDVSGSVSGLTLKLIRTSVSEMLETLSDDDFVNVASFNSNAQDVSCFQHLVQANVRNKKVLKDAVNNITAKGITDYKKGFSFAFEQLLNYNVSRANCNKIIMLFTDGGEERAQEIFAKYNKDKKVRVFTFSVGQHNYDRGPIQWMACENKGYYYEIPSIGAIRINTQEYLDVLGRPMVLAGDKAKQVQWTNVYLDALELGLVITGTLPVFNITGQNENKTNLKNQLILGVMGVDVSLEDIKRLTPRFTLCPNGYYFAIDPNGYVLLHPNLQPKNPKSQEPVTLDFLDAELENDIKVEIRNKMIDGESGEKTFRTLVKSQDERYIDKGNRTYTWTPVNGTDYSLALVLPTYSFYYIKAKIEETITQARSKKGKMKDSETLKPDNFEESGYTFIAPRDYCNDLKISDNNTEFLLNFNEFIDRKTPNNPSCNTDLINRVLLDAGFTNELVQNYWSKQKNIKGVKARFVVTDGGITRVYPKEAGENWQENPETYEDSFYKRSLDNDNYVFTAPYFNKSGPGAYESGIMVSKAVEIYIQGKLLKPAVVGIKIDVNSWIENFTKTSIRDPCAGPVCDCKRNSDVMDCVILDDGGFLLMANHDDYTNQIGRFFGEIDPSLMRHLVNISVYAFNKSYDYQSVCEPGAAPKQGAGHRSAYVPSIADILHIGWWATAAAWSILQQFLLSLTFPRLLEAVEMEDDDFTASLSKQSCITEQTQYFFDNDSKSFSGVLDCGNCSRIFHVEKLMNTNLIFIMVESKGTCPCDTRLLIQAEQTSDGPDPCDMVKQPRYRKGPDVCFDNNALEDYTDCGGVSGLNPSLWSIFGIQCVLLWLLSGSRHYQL
SMILES,IC50 [1] [nM],other results
NCC1(CC(=O)O)CC2CCC2C1 (racemic),2900,–
NC[C@]1(CC(=O)O)CC2CCCC21 (mixture of isomers),25,–
NC[C@]1(CC(=O)O)C[C@H]2CCCC[C@H]2C1,720,–
NCC1(CC(=O)O)CC2CCCC2C1 (racemic),> 10000,–
C[C@@H]1C[C@@](CN)(CC(=O)O)C[C@@H]1C,107,IC50 [2]: 7 µM
NC[C@@]1(CC(=O)O)C[C@H]2CC[C@H]2C1,332,–
NC[C@@]1(CC(=O)O)C[C@@H]2CCC[C@@H]21,19,Activity (Rattus norvegicus [3]): Active; IC50 [2]: 6930 µM
NC[C@]1(CC(=O)O)C[C@H]2CCC[C@H]21,46,bioavailability [4]: 100%; half-life [5]: 138 min; clearance [6]: 4.5 mL/min/kg; Activity (Rattus norvegicus [7]): Active; IC50 [2]: > 10000 µM; logD [8]: -1
NC[C@]1(CC(=O)O)CCC2CCCC21 (mixture of isomers),7180,–
NC[C@@]1(CC(=O)O)CC2CCCCC21 (mixture of isomers),3090,–
C[C@H]1CC(CN)(CC(=O)O)C[C@@H]1C (relative stereo) [ATAGABALIN],22,IC50 [2]: 10 µM
NC[C@@]1(CC(=O)O)C[C@H]2CCCC[C@H]2C1,> 10000,–
NC[C@]1(CC(=O)O)CC2CCCCC21 (mixture of isomers),600,–
NCC1(CC(=O)O)CC2CCCCC2C1 (racemic),> 10000,–
NC[C@]1(CC(=O)O)C[C@H]2CC[C@H]2C1,38,bioavailability [4]: 84%; half-life [5]: 144 min; clearance [6]: 4.3 mL/min/kg; Activity (Rattus norvegicus [7]): Active; IC50 [2]: 38 µM; logD [8]: -1
NC[C@@]1(CC(=O)O)C[C@H]2CCC[C@H]2C1,> 10000,–
NC[C@@]1(CC(=O)O)CC2CCCC21 (mixture of isomers),2800,–
NC[C@]1(CC(=O)O)C[C@H]2CCC[C@H]2C1,2600,–
